The values that follow come from publication PMC10515777 (bioRxiv, 2024).

The target of data set [1] is WT CFTR (Homo sapiens, UniProt P13569). Briefly: Inside-out patch clamp recording of macroscopic currents, WT CFTR. The format is biochemical. Particulars: for change of CFTR currents: enantiomers perfused at 100 M, inside-out patches, 3 mM ATP. The essentials:
(§1)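 WT, S308A or Y304A CFTR (mutants made by site-directed mutagenesis), C-terminally GFP-tagged in BacMam vector, transfected into CHO cells, then 2% FBS at 30 °C for 2 days. Excised inside-out patches were phosphorylated with 25 units/ml PKA plus 3 mM ATP and held at −30 mV, 25 °C, pH 7.4 NMDG solutions. Fold stimulation is the current ratio with/without perfused compound. Dose-response currents were normalized to pre-titration ATP current and fitted for EC50. Means ± SE of patches.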

The target of data set [2] is S308A CFTR (Homo sapiens, UniProt P13569, S308A). As to the kind of experiment: Inside-out patch clamp recording, S308A CFTR. Particulars: inside-out patches, 3 mM ATP. The data set is classed as biochemical. The essentials:
as §1

For data set [3], the target named is Y304A CFTR (Homo sapiens, UniProt P13569, Y304A). As to the kind of experiment: Inside-out patch clamp recording, Y304A CFTR. The format is biochemical. The conditions noted are these: inside-out patches, 3 mM ATP. The essentials:
as §1

The conditions of data set [4]: ref [8]; cited from earlier work.
For data set [5] the following is noted: ref [9],[10]; cited from earlier work.

A value given as a limit tells only on which side of the number the result lay.

WT CFTR, sequence (P13569 whole entry, the tested form may be a part): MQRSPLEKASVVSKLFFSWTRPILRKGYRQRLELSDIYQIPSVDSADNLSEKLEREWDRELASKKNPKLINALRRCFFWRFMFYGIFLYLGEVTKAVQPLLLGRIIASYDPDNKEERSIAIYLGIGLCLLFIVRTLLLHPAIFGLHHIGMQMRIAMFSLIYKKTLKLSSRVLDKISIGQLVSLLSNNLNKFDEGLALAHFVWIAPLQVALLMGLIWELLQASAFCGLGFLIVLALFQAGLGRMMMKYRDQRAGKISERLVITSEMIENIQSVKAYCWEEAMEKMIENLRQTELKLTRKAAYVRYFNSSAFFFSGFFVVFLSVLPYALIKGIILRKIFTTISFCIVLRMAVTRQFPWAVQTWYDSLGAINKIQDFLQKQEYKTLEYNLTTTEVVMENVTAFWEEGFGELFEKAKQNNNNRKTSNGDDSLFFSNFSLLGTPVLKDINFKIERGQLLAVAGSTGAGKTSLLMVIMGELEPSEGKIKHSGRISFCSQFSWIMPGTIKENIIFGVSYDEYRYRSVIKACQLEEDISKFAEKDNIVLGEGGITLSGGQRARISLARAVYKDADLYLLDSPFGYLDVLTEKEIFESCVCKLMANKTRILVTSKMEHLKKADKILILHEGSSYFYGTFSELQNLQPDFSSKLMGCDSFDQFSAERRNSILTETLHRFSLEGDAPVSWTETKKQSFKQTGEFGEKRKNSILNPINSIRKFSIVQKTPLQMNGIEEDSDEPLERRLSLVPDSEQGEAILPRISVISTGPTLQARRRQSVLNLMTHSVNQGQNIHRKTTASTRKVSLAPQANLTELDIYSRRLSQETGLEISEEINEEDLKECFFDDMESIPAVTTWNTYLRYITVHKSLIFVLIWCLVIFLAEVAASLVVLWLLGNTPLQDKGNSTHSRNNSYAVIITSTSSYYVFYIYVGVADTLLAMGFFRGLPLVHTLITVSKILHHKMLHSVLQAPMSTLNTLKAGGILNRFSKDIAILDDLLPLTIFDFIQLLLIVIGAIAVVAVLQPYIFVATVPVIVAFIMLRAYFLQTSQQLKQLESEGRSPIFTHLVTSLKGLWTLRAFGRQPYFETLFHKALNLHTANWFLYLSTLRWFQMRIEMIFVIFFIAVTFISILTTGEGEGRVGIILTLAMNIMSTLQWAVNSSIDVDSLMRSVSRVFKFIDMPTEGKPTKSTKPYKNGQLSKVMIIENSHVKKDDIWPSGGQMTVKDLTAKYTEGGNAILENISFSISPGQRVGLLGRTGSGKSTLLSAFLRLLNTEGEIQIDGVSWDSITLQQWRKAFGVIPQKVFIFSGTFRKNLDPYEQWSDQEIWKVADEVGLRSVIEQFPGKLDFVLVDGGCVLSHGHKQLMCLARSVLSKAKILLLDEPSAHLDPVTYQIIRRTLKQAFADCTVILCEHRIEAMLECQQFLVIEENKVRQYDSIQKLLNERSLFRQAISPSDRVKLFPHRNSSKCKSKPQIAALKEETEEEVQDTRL
S308A CFTR, sequence (P13569 whole entry S308A): as the sequence (P13569 whole entry, the tested form may be a part) above, with S308A counted along it
Y304A CFTR, sequence (P13569 whole entry Y304A): as the sequence (P13569 whole entry, the tested form may be a part) above, with Y304A counted along it

For the compound `C[C@H](COc1ccccc1)C(=O)n1nc(N)c2ccc(F)cc21` [(R)-’853, (R)-1-(3-Amino-6-fluoro-1H-indazol-1-yl)-2-methyl-3-phenoxypropan-1-one], the “change of CFTR currents” value in data set [1] stood at 0.89 fold. The compound `C[C@@H](COc1ccc(F)cc1)C(=O)n1nc(N)c2ccc(F)cc21` [(S)-SX263, (S)-1-(3-Amino-6-fluoro-1H-indazol-1-yl)-3-(4-fluorophenoxy)-2-methylpropan-1-one] showed an EC50 in data set [1] of 136 ± 60 nM.

For `C[C@@H](COc1ccccc1)C(=O)n1nc(N)c2ccc(F)cc21` [(S)-’853, (S)-1-(3-Amino-6-fluoro-1H-indazol-1-yl)-2-methyl-3-phenoxypropan-1-one], in data set [1], the EC50 was found to be 2100 ± 900 nM and the “change of CFTR currents” value came to 1.5 fold. Besides, the “effect of alanine substitution S308A on compound activity” value in data set [2] is given as “abolished the potentiating effect”. Further, the “effect of alanine substitution Y304A on compound activity” value in data set [3] is reported as “abolished the potentiating effect”. For `C[C@@H](COc1ccccc1)C(=O)n1nc(N)c2ccc(CO)cc21` [Compound I1408, (S)-1-(3-Amino-6-(hydroxymethyl)-1H-indazol-1-yl)-2-methyl-3-phenoxypropan-1-one], it took 93 ± 42 nM to reach a half-maximal effect in data set [1] (EC50). Take `C[C@H](COc1ccccc1)C(=O)n1ncc2ccc(C(N)=O)cc21` [Compound I1412, (R)-1-(2-Methyl-3-phenoxypropanoyl)-1H-indazole-6-carboxamide]: the IC50 in data set [1] was 21000 nM. Further, the “effect of alanine substitution S308A on compound activity” value in data set [2] is reported as “eliminated the activity”. The “effect of alanine substitution Y304A on compound activity” value in data set [3] is recorded as “eliminated the activity”. In turn, `C[C@H](COc1ccccc1)C(=O)n1nc(N)c2ccc(C(N)=O)cc21` [Compound I1422, (R)-3-Amino-1-(2-methyl-3-phenoxypropanoyl)-1H-indazole-6-carboxamide] registered an IC50 in data set [1] of 41000 nM. As to `CC(C)(C)c1cc(C(C)(C)C)c(NC(=O)c2c[nH]c3ccccc3c2=O)cc1O` [Ivacaftor, N-(2,4-di-tert-butyl-5-hydroxyphenyl)-4-oxo-1,4-dihydroquinoline-3-carboxamide], the water solubility in data set [4] is less than 0.05 µg/mL. In addition, the “bound to plasma proteins” value in data set [5] is on record as 99%.
